According to ChEMBL document CHEMBL5131398, “Novel nucleocapsid protein-targeting phenanthridine inhibitors of SARS-CoV-2” (Eur J Med Chem, 2022):

How the values were obtained:
SARS-CoV-2 [1] = test: Antiviral activity against Severe acute respiratory syndrome coronavirus 2 infected in African green monkey Vero E6 cells assessed as inhibition of viral cytopathic effect at 200 uM incubated for 72 hrs by CCK8 assay relative to control; assay type: functional; design: scale not given: the % may be the effect or the level left
SARS-CoV-2 [2] = test: Antiviral activity against Severe acute respiratory syndrome coronavirus 2 infected in African green monkey Vero E6 cells assessed as inhibition of viral cytopathic effect at 0.32 uM incubated for 72 hrs by CCK8 assay relative to control; assay type: functional; design: scale not given: the % may be the effect or the level left
SARS-CoV-2 [3] = test: Antiviral activity against Severe acute respiratory syndrome coronavirus 2 infected in African green monkey Vero E6 cells assessed as inhibition of viral cytopathic effect at 40 uM incubated for 72 hrs by CCK8 assay relative to control; assay type: functional; design: scale not given: the % may be the effect or the level left
SARS-CoV-2 [4] = test: Antiviral activity against Severe acute respiratory syndrome coronavirus 2 infected in African green monkey Vero E6 cells assessed as inhibition of viral cytopathic effect at 1.6 uM incubated for 72 hrs by CCK8 assay relative to control; assay type: functional; design: scale not given: the % may be the effect or the level left
SARS-CoV-2 [5] = test: Antiviral activity against Severe acute respiratory syndrome coronavirus 2 infected in African green monkey Vero E6 cells assessed as inhibition of viral cytopathic effect at 0.064 uM incubated for 72 hrs by CCK8 assay relative to control; assay type: functional; design: scale not given: the % may be the effect or the level left
Vero C1008 = test: Cytotoxicity against African green monkey Vero E6 cells assessed as reduction in cell viability incubated for 72 hrs by CCK8 assay; assay type: toxicity, cell-based; settings: chlorocebus sabaeus, vero c1008, 72 h
Summary of the method: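 Vero E6 cells were seeded and grown overnight, then exposed to a range of compound concentrations for 72 h. Viability was read by CCK8. Triplicate.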

SARS-CoV-2 [6] = test: Antiviral activity against Severe acute respiratory syndrome coronavirus 2 infected in African green monkey Vero E6 cells assessed as inhibition of viral cytopathic effect at 8 uM incubated for 72 hrs by CCK8 assay relative to control; assay type: functional; design: scale not given: the % may be the effect or the level left
SARS-CoV-2 [7] = test: Antiviral activity against Severe acute respiratory syndrome coronavirus 2 infected in African green monkey Vero E6 cells assessed as reduction in viral RNA copies at 6.25 uM incubated for 48 hrs by RT-qPCR analysis relative to control; assay type: functional; design: scale not given: the % may be the effect or the level left
SARS-CoV-2 [8] = test: Antiviral activity against Severe acute respiratory syndrome coronavirus 2 infected in African green monkey Vero E6 cells assessed as reduction in viral RNA copies at 100 uM incubated for 48 hrs by RT-qPCR analysis relative to control; assay type: functional; design: scale not given: the % may be the effect or the level left
SARS-CoV-2 [9] = test: Antiviral activity against Severe acute respiratory syndrome coronavirus 2 infected in African green monkey Vero E6 cells assessed as reduction in viral RNA copies at 50 uM incubated for 48 hrs by RT-qPCR analysis relative to control; assay type: functional; design: scale not given: the % may be the effect or the level left
SARS-CoV-2 [10] = test: Antiviral activity against Severe acute respiratory syndrome coronavirus 2 infected in African green monkey Vero E6 cells assessed as reduction in viral RNA copies at 3.125 uM incubated for 48 hrs by RT-qPCR analysis relative to control; assay type: functional; design: scale not given: the % may be the effect or the level left
SARS-CoV-2 [11] = test: Antiviral activity against Severe acute respiratory syndrome coronavirus 2 infected in African green monkey Vero E6 cells assessed as reduction in viralN-terminal 6-histidine tagged RNA copies at 12.5 uM incubated for 48 hrs by RT-qPCR analysis relative to control; assay type: functional; design: scale not given: the % may be the effect or the level left
SARS-CoV-2 [12] = test: Antiviral activity against Severe acute respiratory syndrome coronavirus 2 infected in African green monkey Vero E6 cells assessed as inhibition of viral cytopathic effect incubated for 72 hrs by CCK8 assay; assay type: functional, organism-based; settings: Severe acute respiratory syndrome coronavirus 2, Vero C1008, 72 h

CCC(CC)COC(=O)[C@H](C)N[P@](=O)(OC[C@H]1O[C@@](C#N)(c2ccc3c(N)ncnn23)[C@H](O)[C@@H]1O)Oc1ccccc1
Activity (SARS-CoV-2 [1]): 81.893% | Activity (SARS-CoV-2 [2]): 22.283% | Activity (SARS-CoV-2 [3]): 97.265% | Activity (SARS-CoV-2 [4]): 56.674% | Activity (SARS-CoV-2 [5]): 16.557% | CC50 (Vero C1008): > 200 µM | Activity (SARS-CoV-2 [6]): 103.72%

CCN1Cc2cc(OC)c(OC)cc2-c2cccc(N)c21
Activity (SARS-CoV-2 [1]): 97.85% | Activity (SARS-CoV-2 [7]): 53.79% | Activity (SARS-CoV-2 [2]): 44.04% | Activity (SARS-CoV-2 [8]): 72.33% | Activity (SARS-CoV-2 [9]): 76.41% | Activity (SARS-CoV-2 [3]): 87.56% | Activity (SARS-CoV-2 [4]): 69.61% | Activity (SARS-CoV-2 [5]): 42.07% | CC50 (Vero C1008): > 200 µM | Activity (SARS-CoV-2 [10]): 45.99% | Activity (SARS-CoV-2 [6]): 73.32% | Activity (SARS-CoV-2 [11]): 61.27% | EC50 (SARS-CoV-2 [12]): 3.69 µM

CCN1Cc2cc(OC)c(OC)cc2-c2cccc(NC(=O)C(F)(F)F)c21
Activity (SARS-CoV-2 [1]): 99.6% | Activity (SARS-CoV-2 [7]): 54.85% | Activity (SARS-CoV-2 [2]): 66.95% | Activity (SARS-CoV-2 [8]): 97.83% | Activity (SARS-CoV-2 [9]): 68.9% | Activity (SARS-CoV-2 [3]): 87.41% | Activity (SARS-CoV-2 [4]): 84.14% | Activity (SARS-CoV-2 [5]): 49.07% | CC50 (Vero C1008): > 200 µM | Activity (SARS-CoV-2 [10]): 56.23% | Activity (SARS-CoV-2 [6]): 82.36% | Activity (SARS-CoV-2 [11]): 68.79% | EC50 (SARS-CoV-2 [12]): 2.18 µM
